In this experiment the target is Beta-lactamase TEM (Escherichia coli, UniProt P62593). As to the kind of experiment: Inhibition constant (Ki) for TEM-1 beta-lactamase. Put shortly:
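Partially purified plasmid pBR322-encoded TEM-1 β-lactamase; computerized microacidimetric assay at pH 7, 37 °C. Time-dependent inactivation was checked by monitoring activity after enzyme preincubation with inhibitor at 1 to 100 concentrations.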
Beta-lactamase TEM, sequence (P62593 whole entry): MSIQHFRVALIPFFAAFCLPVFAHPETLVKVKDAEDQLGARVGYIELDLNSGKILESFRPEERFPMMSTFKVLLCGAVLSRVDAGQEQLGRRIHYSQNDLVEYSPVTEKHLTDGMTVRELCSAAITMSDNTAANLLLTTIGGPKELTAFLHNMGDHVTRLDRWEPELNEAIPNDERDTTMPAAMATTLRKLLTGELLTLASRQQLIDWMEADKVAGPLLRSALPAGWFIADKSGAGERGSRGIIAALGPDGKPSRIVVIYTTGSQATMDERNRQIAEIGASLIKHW
The Ki is the equilibrium dissociation constant of an inhibitor or competing ligand from its target. With `O=C(O)c1ccc2c(c1)N1C(=O)CC1CC2Cl` (stereo unspecified), the Ki turned out to be 50 µM.
`Cc1ccc(C(=O)O)cc1N1CC(Br)(Br)C1=O` showed an inhibition constant Ki of 160 µM.
In the case of `Cc1ccc(C(=O)O)cc1N1CCC1=O`, the affinity corresponds to a Ki of 10 µM.
The compound `Cc1ccc(C(=O)O)cc1N1CC(F)(Br)C1=O` (stereo unspecified) returned a Ki of 60 µM.
On to `O=C(O)c1ccc2c(c1)N1C(=O)CC1CC2F` (stereo unspecified), for which the Ki is 39 µM.
With `Cc1ccc(C(=O)O)cc1N1CC(F)C1=O` (stereo unspecified), the Ki was 20 µM.
For `O=C(O)c1ccc2c(c1)N1C(=O)CC1CC2` (stereo unspecified), the Ki turned out to be 20 µM.
Regarding `Cc1ccc(C(=O)O)cc1N1CC(F)(F)C1=O`, the affinity corresponds to a Ki of 83 µM.
In the case of `Cc1ccc(C(=O)O)cc1N1CC(Br)C1=O` (stereo unspecified) it was 40 µM.
`Cc1onc(-c2ccccc2Cl)c1C(=O)N[C@@H]1C(=O)N2[C@@H]1SC(C)(C)[C@@H]2C(=O)O` [CLOXACILLIN] registered a Ki of 13 µM. Compared with the last compound, the Ki is about 3.1-fold lower.
Turning to `CC1(C)S[C@@H]2[C@H](NC(=O)Cc3ccccc3)C(=O)N2[C@H]1C(=O)O` [PENICILLIN G], the Ki was found to be 20 µM.
